From ChEMBL document CHEMBL1156795, “Rational design of 5-phenyl-3-isoxazolecarboxylic acid ethyl esters as growth inhibitors of Mycobacterium tuberculosis. a potent and selective series for further drug development” (J Med Chem, 2010)
≈ marks a conversion by molar mass, not a printed value.

Tests used:
Type in all cases: functional
[1] = system: Mycobacterium tuberculosis; test: Antimycobacterial activity against rifampin-resistant Mycobacterium tuberculosis H37Rv after 16 to 24 hrs by microplate alamar
Method in brief: (§1)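 MIC by MABA against Mtb strains resistant to isoniazid, rifampin or streptomycin. Values are averages of two to three independent experiments.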

[2] = system: Mycobacterium tuberculosis; test: Antimycobacterial activity against isoniazid-resistant Mycobacterium tuberculosis H37Rv after 16 to 24 hrs by microplate alamar; method in brief: as §1
[3] = system: Mycobacterium tuberculosis; test: Antimycobacterial activity against streptomycin-resistant Mycobacterium tuberculosis H37Rv after 16 to 24 hrs by microplate alamar; method in brief: as §1

CCOC(=O)c1cc(-c2cccc(OCc3c(F)cccc3F)c2)on1
MIC [1]: 1 µM (≈ 0.359 µg/mL) | MIC [2]: 1.1 µM (≈ 0.395 µg/mL) | MIC [3]: 1.1 µM (≈ 0.395 µg/mL)

CCOC(=O)c1cc(-c2cccc(OCc3cccc(F)c3F)c2)on1
MIC [1]: 1 µM (≈ 0.359 µg/mL) | MIC [2]: 1 µM (≈ 0.359 µg/mL) | MIC [3]: 1 µM (≈ 0.359 µg/mL)

CCOC(=O)c1cc(-c2cccc(OCc3cccc(C(F)(F)F)c3)c2)on1
MIC [1]: 1 µM (≈ 0.391 µg/mL) | MIC [2]: 0.9 µM (≈ 0.352 µg/mL) | MIC [3]: 0.9 µM (≈ 0.352 µg/mL)

CCOC(=O)c1cc(-c2cccc(OCc3ccccc3Cl)c2)on1
MIC [1]: 1 µM (≈ 0.358 µg/mL) | MIC [2]: 1 µM (≈ 0.358 µg/mL) | MIC [3]: 1 µM (≈ 0.358 µg/mL)

CCOC(=O)c1cc(-c2cccc(OCc3cccc(Br)c3)c2)on1
MIC [1]: 1 µM (≈ 0.402 µg/mL) | MIC [2]: 1 µM (≈ 0.402 µg/mL) | MIC [3]: 1 µM (≈ 0.402 µg/mL)

CCOC(=O)c1cc(-c2cccc(OCc3cc(F)ccc3F)c2)on1
MIC [1]: 1 µM (≈ 0.359 µg/mL) | MIC [2]: 1 µM (≈ 0.359 µg/mL) | MIC [3]: 1.2 µM (≈ 0.431 µg/mL)

CCOC(=O)c1cc(-c2cccc(OCc3cccc(C(F)(F)F)c3F)c2)on1
MIC [1]: 1 µM (≈ 0.409 µg/mL) | MIC [2]: 0.9 µM (≈ 0.368 µg/mL) | MIC [3]: 1 µM (≈ 0.409 µg/mL)

NNC(=O)c1ccncc1 [ISONIAZID]
MIC [1]: 0.4 µM (≈ 0.0549 µg/mL) | MIC [2]: > 128 µM | MIC [3]: 0.5 µM (≈ 0.0686 µg/mL)

CO[C@H]1/C=C/O[C@@]2(C)Oc3c(C)c(O)c4c(O)c(c(/C=N/N5CCN(C)CC5)c(O)c4c3C2=O)NC(=O)/C(C)=C\C=C\[C@H](C)[C@H](O)[C@@H](C)[C@@H](O)[C@@H](C)[C@H](OC(C)=O)[C@@H]1C [RIFAMPIN]
MIC [1]: > 32 µM | MIC [2]: > 0.1 µM | MIC [3]: > 0.1 µM

CN[C@@H]1[C@H](O[C@H]2[C@H](O[C@H]3[C@H](O)[C@@H](O)[C@H](N=C(N)N)[C@@H](O)[C@@H]3N=C(N)N)O[C@@H](C)[C@]2(O)C=O)O[C@@H](CO)[C@H](O)[C@H]1O [STREPTOMYCIN]
MIC [1]: 0.2 µM (≈ 0.116 µg/mL) | MIC [2]: 0.4 µM (≈ 0.233 µg/mL) | MIC [3]: > 32 µM
